EBNA-1 inhibitor – blocks EBNA-1 binding to DNA | EBNA-1 DNA binding, fluorescence polarization | inhibition, % at 14.8 µM | hit rate 0.34% among 300,000; in the data active means inhibition above about 28%
ALR inh – inhibitors of human sulfhydryl oxidase ALR; inhibition, % (test concentration not listed); P55789; hit rate 3.8% among 290,000; purified ALR, DTT oxidation, H2O2 HRP-luminol luminescence; AID 485317;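 active means mean replicate inhibition above about 79%, with every replicate also reaching it, limit read from the data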
Target sequence (P55789 whole entry, looked up): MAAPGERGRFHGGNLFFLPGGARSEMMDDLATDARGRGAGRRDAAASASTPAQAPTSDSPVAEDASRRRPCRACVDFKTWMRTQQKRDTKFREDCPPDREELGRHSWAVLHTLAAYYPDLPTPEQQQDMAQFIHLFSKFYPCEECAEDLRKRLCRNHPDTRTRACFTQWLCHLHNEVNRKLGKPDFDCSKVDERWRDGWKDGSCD
HCV NS3 hel inh – blocks Hepatitis C virus NS3 helicase unwinding; NS3 helicase DNA unwinding, Cy5 molecular beacon fluorescence; inhibition, % at 10.9 µM; hit rate 0.56% among 290,000;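 active means inhibition above the mean of all tested compounds plus 3 SD, set per campaign, cut at about 35% in these data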;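 further: 0% = DMSO wells and 100% = thioflavine S control wells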
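Test system: hepatitis C virus NS3 helicase domain fragment enzyme. Also added: annealed dual-labelled DNA beacon duplex, ATP-started. Timing: 60 min unwinding reaction at 25 °C after ATP addition. Technique: Cy5 fluorescence. Measure: % inhibition of unwinding.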
ZTA counter – ZTA (EBV) inhibition in EBNA-1 counter-screen. AID 2234. P03206. inhibition, % at 11 µM. ZTA-DNA binding, fluorescence polarization. hit rate 0.15% among 320,000; in the data active means inhibition above about 33%
Target sequence (P03206 whole entry, looked up): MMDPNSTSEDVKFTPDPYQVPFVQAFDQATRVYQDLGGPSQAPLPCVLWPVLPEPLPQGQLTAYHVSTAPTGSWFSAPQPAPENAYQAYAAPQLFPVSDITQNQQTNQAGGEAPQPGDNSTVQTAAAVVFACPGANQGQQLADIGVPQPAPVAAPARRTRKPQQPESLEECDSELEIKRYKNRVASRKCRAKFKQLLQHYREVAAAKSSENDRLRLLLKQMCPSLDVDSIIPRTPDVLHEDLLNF
PfM18AAP inh – blocks P. falciparum M18 aspartyl aminopeptidase; inhibition, % at 7.35 µM; AID 1822; recombinant PfM18AAP, H-Glu-NHMec fluorogenic cleavage; hit rate 1.2% among 290,000;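 active means inhibition above the campaign mean inhibition over all tested compounds plus 3 SD, cut at about 28% in these data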;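 further: 0% = plate median of test compound wells and 100% = 2 mM ZnCl2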
core dimer inh – blocks dimerization of HCV core protein; TR-FRET GST/Flag-core106 dimerization, 1536-well; inhibition, % at 5 µM; hit rate 0.33% among 300,000;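 active means inhibition above the mean of all tested compounds plus 3 SD, set per screening campaign, cut at about 45% in these data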
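System – GST-tagged and Flag-tagged HCV core protein residues 1-106 · Repeats – one well for each compound · Technique – TR-FRET 671 and 617 nm emission · Doses – one concentration, 5 µM, in 0.5% DMSO · Times – 4 h, 22.5 °C incubation · Also added – Eu donor and XL665 acceptor anti-tag antibodies · Measure – percent inhibition of core106 dimerization signal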
Active calls of the source: *; . = no result shown. Only some compounds are listed: those with a hit (about 5.2% of all), similar ones and a draw of the others.

SMILES	EBNA-1 inhibitor	ALR inh	HCV NS3 hel inh	ZTA counter	PfM18AAP inh	core dimer inh
COc1ccc(CCCc2nnc(SCC(=O)NN)o2)c(C)c1	13	17	-4	6	-7	2
COC(=O)c1cccnc1Oc1ccccc1	-11	8	-1	5	-13	-5
CCOc1cc(CNCc2ccncc2)cc(Cl)c1OC	-2	-2	9	1	4	0
Cc1ccc(OCC(=O)N2CCN(S(C)(=O)=O)CC2)cc1	9	-3	0	15	2	1
O=c1c2c([nH]c3ccccc13)CCCC2	-3	-4	18	3	-2	-1
CCc1ccc(NC(=O)COC(=O)CCc2nc3cc(S(=O)(=O)N(CC)CC)ccc3n2C)cc1	-12	99*	19	5	3	6
CCN(CC)CCCN(C(=O)c1ccc(Br)cc1)c1nc(-c2ccc(OC)cc2)cs1	5	-12	-45	18	1	2
CN(CC(=O)Nc1ccc(F)cc1)C(=O)CN1C(=O)c2ccccc2C1=O	.	-10	.	11	.	.
Fc1cnc(Cl)nc1NC1CCCCC1	3	-5	-2	-1	2	-7
COc1cc(C(=O)Nc2ccc(C)cn2)ccc1OCC(=O)N1CCOCC1	.	18	.	8	.	.
CCn1c(=O)n(CC)c2cc(N3CCCC3)c(NC(=O)c3ccc(C)c([N+](=O)[O-])c3)cc21	-1	65	7	-16	29*	-7
O=C(CN1C(=O)/C(=C/c2ccc(F)cc2)SC1=S)NC1CCS(=O)(=O)C1 (stereo not given)	1	8	10	-2	8	0
COc1cccc(C(=O)Nc2cccc(-c3ccc(N4CCOCC4)nn3)c2)c1OC	3	-9	.	7	.	1
CCOCCn1c(CN2CCN(c3ccc(F)cc3)CC2)nc2c1c(=O)n(C)c(=O)n2C	1	99*	-7	11	2	-3
COC(=O)C1CCN(C(=O)COC(=O)c2cccc(NS(=O)(=O)c3ccccc3)c2)CC1	5	.	.	4	.	-1
CC(=O)Nc1ccc(S(=O)(=O)Nc2nc3ccccc3nc2Nc2ccc(O)c(C(=O)O)c2)cc1	-6	99*	-11	-17	4	-15
CCCc1cc(=O)n2[nH]c(-c3ccccc3)cc2n1	4	2	-2	-10	-2	-5
CCOC(=O)[C@@H]1[C@H]2COc3ccccc3[C@@H]2N2C(=O)N(c3cccc(C)c3)C(=O)[C@]12C	13	-5	4	5	-10	3
Cc1cccc(NC(=O)CSc2nc3ccc(NC(=O)CSc4nnnn4-c4ccccc4)cc3s2)c1C	7	-13	12	10	-3	45
O=C(O)Cn1c(SCc2cccc3ccccc23)nc2ccccc21	3	98*	8	14	2	7
O=C(CSC1=NCCS1)Nc1nc2ccccc2s1	0	90*	0	7	2	-2
Cc1cccc(NC(=O)Cn2cnc(S(=O)(=O)N3CCCC3)c2)c1C	15	-7	3	2	-3	-4
Cc1ccc2c(c1)CCCN2CC(=O)N(C)c1c(N)n(Cc2ccccc2)c(=O)[nH]c1=O	.	91*	.	4	.	.
O=C(CSc1nccn1Cc1ccccc1)Nc1ccccc1	-10	100*	0	2	-12	-7
COC(=O)COc1ccc(C(C2C(=O)CC(C)(C)CC2=O)C2C(=O)CC(C)(C)CC2=O)cc1	-13	.	16	-4	4	-9
SMILES	EBNA-1 inhibitor	ALR inh	HCV NS3 hel inh	ZTA counter	PfM18AAP inh	core dimer inh
COc1ccc(CCNC(=O)CS(=O)Cc2nc(-c3ccccc3F)oc2C)cc1OC (stereo not given)	-3	99*	6	9	-2	-10
CSc1nsc(SCC(=O)Nc2cccc(NC(C)=O)c2)n1	6	99*	1	5	0	-3
COc1ccc(NC(=S)NCc2ccc(F)cc2)c(OC)c1	-8	99*	-6	-3	3	-2
COc1ccc(-n2ccnc2SCC(=O)NC2CCCC2)cc1	.	28	.	8	.	.
COc1ccccc1NS(=O)(=O)c1cccc(C(=O)N/N=C/c2c(CO)cnc(C)c2O)c1	.	25	.	-4	.	.
O=C(O)c1cccc(S(=O)(=O)Nc2ccc(N3CCCCC3)cc2)c1	.	99*	.	.	.	.
Cc1ccc(C2(C)NC(=O)N(CC(=O)Nc3cc(S(=O)(=O)N(C)C)ccc3C)C2=O)cc1 (stereo not given)	-13	.	3	-13	-7	-3
CCC(C(=O)NC1CCCC1)N(Cc1ccco1)C(=O)CNS(=O)(=O)c1ccccc1 (stereo not given)	-14	-3	4	11	0	-5
COc1cc(/C=N/NC(=O)c2nc(C)cc(C)n2)ccc1O	1	99*	-7	-1	0	-10
CCCN1C2CCCC1CC(NC(=O)c1ccccc1Br)C2 (stereo not given)	-3	-8	-2	1	-3	3
Nc1nnc(SCC(=O)N2CCCCC2)s1	5	.	4	0	1	-15
Cn1c(N)c(C(=O)NCc2ccccc2)sc1=S	4	81*	-21	8	21	4
Cc1cc(C(=O)N/N=C/c2c(C)[nH]c3ccccc23)n[nH]1	4	.	-5	0	-15	2
COc1cccc(N2CCN(Cc3ccsc3)CC2)c1	-8	89*	-6	-12	-1	1
Clc1ccc2c(N/N=C/c3ccccc3Br)ccnc2c1	0	-1	-3	7	-2	0
Cc1cc(=O)[nH]c2ccc(S(=O)(=O)Nc3ccc(O)cc3)cc12	-13	99*	14	-16	16	1
COCc1ccc(-c2ccc3c(c2)c(C#Cc2ccsc2)c(-c2cc(OC)cc(OC)c2)n3C)cc1	.	-4	.	-5	.	.
CC(C)Cc1nc2ccc(N)cc2[nH]1	4	100*	-1	4	-4	-3
CCCn1c2ccc(/C(C)=N\O)cc2c2cc(/C(C)=N/O)ccc21	9	98*	-10	2	6	8
O=C(Nc1ccc(Nc2ccccc2)cc1)c1ccco1	-4	92*	-8	13	5	-34
O=C(Cn1c2ccccc2c(=O)c2ccccc21)N/N=C/c1ccc(N2CCCC2)c([N+](=O)[O-])c1	-6	-1	12	9	1	51*
Cc1nnc(Nc2ccc3c(c2)OCO3)c2ccccc12	0	88*	-5	5	-2	-6
O=C(Cn1c(=O)cnc2ccccc21)NC1CCC(O)CC1 (stereo not given)	5	-2	.	-5	.	-8
CC(=O)c1cccc(NC(=O)CSc2ccc(-c3ccc4c(c3)OCO4)nn2)c1	5	47	-17	-13	-7	-5
CCSc1nnc(-c2ccccc2N=Cc2c(C)[nH]n(-c3ccccc3)c2=O)c(=O)[nH]1	-7	95*	1	5	6	-2

High-throughput results: PubChem, several laboratories
